Values after ≈ are worked out from the molar mass of the structure shown. Active and inactive are the calls of the source. No cut-off for these calls is given here.
Legend:
[1] = system: Staphylococcus epidermidis; experiment: Antibacterial activity against Staphylococcus epidermidis H 6966/08 after 24 hrs by broth microdilution method; format: functional; conditions: H 6966/08, 24 h
Method in brief: (§1)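 Broth microdilution in Mueller–Hinton broth, compounds dissolved in DMSO, tested over a dilution series from 500 downward. MIC taken as ≥95% growth reduction (IC95) versus drug-free control. Benzylpenicillin comparator. Readings at 24 and 48 h.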

Candida tropicalis = experiment: Antifungal activity against Candida tropicalis 156 at 500 micromol/L after 24 to 48 hrs by broth microdilution method; format: functional, organism-based
Method in brief: (§2)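 Broth microdilution in RPMI 1640 with glutamine, fluconazole as reference. For yeasts, MIC is ≥80% growth reduction (IC80) versus control. For filamentous fungi, the value is expressed as IC50. Readings at 24 and 48 h.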

[2] = system: Mycobacterium tuberculosis; experiment: Antimycobacterial activity against Mycobacterium tuberculosis H37Rv My 331/88 after 21 days; format: functional; conditions: H37Rv My 331/88, 504 h
Method in brief: (§3)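 Micromethod MIC in Šula's semisynthetic medium at 37 °C. Compounds added in DMSO at 1000 down to 0.032 µmol/L. Isoniazid standard in sterile water at 0.5–250 µmol/L. Inocula: H37Rv 10^3, M. avium 10^5, M. kansasii 10^4. Read at 14 and 21 d, plus 7 d for M. kansasii.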

Mycobacterium kansasii [3] = experiment: Antimycobacterial activity against Mycobacterium kansasii 6509/96 after 21 days; format: functional; conditions: 6509/96, 504 h; method in brief: as §3
Staphylococcus aureus [4] = experiment: Antibacterial activity against methicillin-resistant Staphylococcus aureus H 5996/08 after 48 hrs by broth microdilution method; format: functional; conditions: H 5996/08, 48 h; method in brief: as §1
[5] = system: Trichophyton mentagrophytes; experiment: Antifungal activity against Trichophyton mentagrophytes 445 after 120 hrs by broth microdilution method; format: functional; conditions: Trichophyton mentagrophytes, 445, 120 h
Method in brief: (§4)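 Filamentous dermatophyte tested by broth microdilution in RPMI 1640 with glutamine, fluconazole as reference. Value expressed as IC50 relative to growth control. Read at 72 and 120 h.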

HepG2 = experiment: Cytotoxicity against human HepG2 cells after 24 hrs by CellTiter assay; format: cell-based; conditions: HepG2, 24 h
Method in brief: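 HepG2 cells (passage 27–33) in MEM with 10% FBS, L-glutamine and NEAA, seeded at 1×10^4 per well. Treated next day with compounds at 0.1–100 µM (or 0.1–25 µmol/L), triplicates, <1% DMSO, for 24 h at 37 °C, 5% CO2. MTS reagent added for 2 h, absorbance read at 490 nm. IC50 taken against untreated (100%) and 10% DMSO (0%) controls.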

Lichtheimia corymbifera [6] = experiment: Antifungal activity against Absidia corymbifera 272 after 48 hrs by broth microdilution method; format: functional; conditions: Lichtheimia corymbifera, 272, 48 h; method in brief: as §2
Candida albicans [7] = experiment: Antifungal activity against Candida albicans ATCC 44859 after 48 hrs by broth microdilution method; format: functional; conditions: ATCC 44859, 48 h; method in brief: as §2
Aspergillus fumigatus [8] = experiment: Antifungal activity against Aspergillus fumigatus 231 after 24 hrs by broth microdilution method; format: functional; conditions: Aspergillus fumigatus, 231, 24 h; method in brief: as §2
Trichosporon asahii [9] = experiment: Antifungal activity against Trichosporon asahii 1188 after 48 hrs by broth microdilution method; format: functional; conditions: Trichosporon asahii, 1188, 48 h; method in brief: as §2
Klebsiella pneumoniae [10] = experiment: Antibacterial activity against ESBL-positive Klebsiella pneumoniae J 14368/08 at 500 micromol/L after 24 to 48 hrs by broth microdilution method; format: functional, organism-based; method in brief: as §1
Nakaseomyces glabratus = experiment: Antifungal activity against Candida glabrata 20/I at 500 micromol/L after 24 to 48 hrs by broth microdilution method; format: functional, organism-based; method in brief: as §2
Pichia kudriavzevii [11] = experiment: Antifungal activity against Candida krusei E28 after 24 hrs by broth microdilution method; format: functional; conditions: E28, 24 h; method in brief: as §2
Aspergillus fumigatus [12] = experiment: Antifungal activity against Aspergillus fumigatus 231 after 48 hrs by broth microdilution method; format: functional; conditions: Aspergillus fumigatus, 231, 48 h; method in brief: as §2
[13] = system: Mycobacterium tuberculosis; experiment: Antimycobacterial activity against Mycobacterium tuberculosis H37Rv My 331/88 after 14 days; format: functional; conditions: H37Rv My 331/88, 336 h; method in brief: as §3
Trichosporon asahii [14] = experiment: Antifungal activity against Trichosporon asahii 1188 after 24 hrs by broth microdilution method; format: functional; conditions: Trichosporon asahii, 1188, 24 h; method in brief: as §2
Lichtheimia corymbifera [15] = experiment: Antifungal activity against Absidia corymbifera 272 after 24 hrs by broth microdilution method; format: functional; conditions: Lichtheimia corymbifera, 272, 24 h; method in brief: as §2
Mycobacterium avium [16] = experiment: Antimycobacterial activity against isoniazid, rifampicin, ethambutol and ofloxacin-resistant Mycobacterium avium My 330/88 after 21 days; format: functional; conditions: My 330/88, 504 h; method in brief: as §3
Staphylococcus aureus [17] = experiment: Antibacterial activity against Staphylococcus aureus CCM 4516/08 after 24 hrs by broth microdilution method; format: functional; conditions: CCM 4516/08, 24 h; method in brief: as §1
[18] = system: Trichophyton mentagrophytes; experiment: Antifungal activity against Trichophyton mentagrophytes 445 after 72 hrs by broth microdilution method; format: functional; conditions: Trichophyton mentagrophytes, 445, 72 h; method in brief: as §4
Staphylococcus aureus [19] = experiment: Antibacterial activity against Staphylococcus aureus CCM 4516/08 after 48 hrs by broth microdilution method; format: functional; conditions: CCM 4516/08, 48 h; method in brief: as §1
Mycobacterium kansasii [20] = experiment: Antimycobacterial activity against Mycobacterium kansasii My 235/80 after 21 days; format: functional; conditions: My 235/80, 504 h; method in brief: as §3
Escherichia coli = experiment: Antibacterial activity against Escherichia coli CCM 4517 at 500 micromol/L after 24 to 48 hrs by broth microdilution method; format: functional, organism-based; method in brief: as §1
Pseudomonas aeruginosa = experiment: Antibacterial activity against Pseudomonas aeruginosa CCM 1961 at 500 micromol/L after 24 to 48 hrs by broth microdilution method; format: functional, organism-based; method in brief: as §1
Staphylococcus aureus [21] = experiment: Antibacterial activity against methicillin-resistant Staphylococcus aureus H 5996/08 after 24 hrs by broth microdilution method; format: functional; conditions: H 5996/08, 24 h; method in brief: as §1
Pichia kudriavzevii [22] = experiment: Antifungal activity against Candida krusei E28 after 48 hrs by broth microdilution method; format: functional; conditions: E28, 48 h; method in brief: as §2
Mycobacterium kansasii [23] = experiment: Antimycobacterial activity against Mycobacterium kansasii 6509/96 after 7 days; format: functional; conditions: 6509/96, 168 h; method in brief: as §3
Mycobacterium avium [24] = experiment: Antimycobacterial activity against isoniazid, rifampicin, ethambutol and ofloxacin-resistant Mycobacterium avium My 330/88 after 14 days; format: functional; conditions: My 330/88, 336 h; method in brief: as §3
Enterococcus sp. = experiment: Antibacterial activity against Enterococcus sp. J 14365/08 at 500 micromol/L after 24 to 48 hrs by broth microdilution method; format: functional, organism-based; method in brief: as §1
Klebsiella pneumoniae [25] = experiment: Antibacterial activity against Klebsiella pneumoniae D 11750/08 at 500 micromol/L after 24 to 48 hrs by broth microdilution method; format: functional, organism-based; method in brief: as §1
[26] = system: Staphylococcus epidermidis; experiment: Antibacterial activity against Staphylococcus epidermidis H 6966/08 after 48 hrs by broth microdilution method; format: functional; conditions: H 6966/08, 48 h; method in brief: as §1
Mycobacterium kansasii [27] = experiment: Antimycobacterial activity against Mycobacterium kansasii 6509/96 after 14 days; format: functional; conditions: 6509/96, 336 h; method in brief: as §3
Candida albicans [28] = experiment: Antifungal activity against Candida albicans ATCC 44859 after 24 hrs by broth microdilution method; format: functional; conditions: ATCC 44859, 24 h; method in brief: as §2
Mycobacterium kansasii [29] = experiment: Antimycobacterial activity against Mycobacterium kansasii My 235/80 after 7 days; format: functional; conditions: My 235/80, 168 h; method in brief: as §3
Mycobacterium kansasii [30] = experiment: Antimycobacterial activity against Mycobacterium kansasii My 235/80 after 14 days; format: functional; conditions: My 235/80, 336 h; method in brief: as §3

For CCOP(=O)(OCC)Oc1ccc(Cl)cc1C(=O)Nc1ccc(Cl)cc1, the MIC95 [1] was 125 µM (≈ 52.3 µg/mL), the Activity (Candida tropicalis) was “inactive” and the MIC [2] was 4 µM (≈ 1.67 µg/mL). The MIC (Mycobacterium kansasii [3]) was 8 µM (≈ 3.35 µg/mL), the MIC95 (Staphylococcus aureus [4]) was 250 µM (≈ 105 µg/mL) and the MIC50 [5] was 500 µM (≈ 209 µg/mL). The IC50 (HepG2) was 13 µM, the MIC50 (Lichtheimia corymbifera [6]) was greater than 500 µM and the MIC80 (Candida albicans [7]) was greater than 500 µM. The MIC50 (Aspergillus fumigatus [8]) was greater than 500 µM, the MIC80 (Trichosporon asahii [9]) was greater than 500 µM and the Activity (Klebsiella pneumoniae [10]) was “inactive”. For the same molecule, the Activity (Nakaseomyces glabratus) was “inactive”, the MIC80 (Pichia kudriavzevii [11]) was greater than 500 µM and the MIC50 (Aspergillus fumigatus [12]) was greater than 500 µM. The MIC [13] was 4 µM (≈ 1.67 µg/mL), the MIC80 (Trichosporon asahii [14]) was greater than 500 µM and the MIC50 (Lichtheimia corymbifera [15]) was greater than 500 µM. The MIC (Mycobacterium avium [16]) was 8 µM (≈ 3.35 µg/mL), the MIC95 (Staphylococcus aureus [17]) was 62.5 µM (≈ 26.1 µg/mL) and the MIC50 [18] was 500 µM (≈ 209 µg/mL). The MIC95 (Staphylococcus aureus [19]) was 125 µM (≈ 52.3 µg/mL), the MIC (Mycobacterium kansasii [20]) was 8 µM (≈ 3.35 µg/mL) and the Activity (Escherichia coli) was “inactive”. The Activity (Pseudomonas aeruginosa) was “inactive”, the MIC95 (Staphylococcus aureus [21]) was 125 µM (≈ 52.3 µg/mL) and the MIC80 (Pichia kudriavzevii [22]) was greater than 500 µM. For the same molecule, the MIC (Mycobacterium kansasii [23]) was 8 µM (≈ 3.35 µg/mL), the MIC (Mycobacterium avium [24]) was 8 µM (≈ 3.35 µg/mL) and the Activity (Enterococcus sp.) was “inactive”. The Activity (Klebsiella pneumoniae [25]) was “inactive”, the MIC95 [26] was 250 µM (≈ 105 µg/mL) and the MIC (Mycobacterium kansasii [27]) was 8 µM (≈ 3.35 µg/mL). It also gave an MIC80 (Candida albicans [28]) greater than 500 µM, an MIC (Mycobacterium kansasii [29]) of 8 µM (≈ 3.35 µg/mL) and an MIC (Mycobacterium kansasii [30]) of 8 µM (≈ 3.35 µg/mL).

CCOP(=O)(OCC)Oc1ccc(Br)cc1C(=O)Nc1ccc(Cl)c(Cl)c1 was tested, and the MIC95 [1] was 500 µM (≈ 249 µg/mL), the Activity (Candida tropicalis) was “inactive” and the MIC [2] was 1 µM (≈ 0.497 µg/mL). The MIC (Mycobacterium kansasii [3]) was 4 µM (≈ 1.99 µg/mL), the MIC95 (Staphylococcus aureus [4]) was greater than 500 µM and the MIC50 [5] was greater than 500 µM. For the same molecule, the IC50 (HepG2) was 2.04 µM, the MIC50 (Lichtheimia corymbifera [6]) was greater than 500 µM and the MIC80 (Candida albicans [7]) was greater than 500 µM. The MIC50 (Aspergillus fumigatus [8]) was greater than 500 µM, the MIC80 (Trichosporon asahii [9]) was greater than 500 µM and the Activity (Klebsiella pneumoniae [10]) was “inactive”. The Activity (Nakaseomyces glabratus) was “inactive”, the MIC80 (Pichia kudriavzevii [11]) was greater than 500 µM and the MIC50 (Aspergillus fumigatus [12]) was greater than 500 µM. For the same molecule, the MIC [13] was 1 µM (≈ 0.497 µg/mL), the MIC80 (Trichosporon asahii [14]) was greater than 500 µM and the MIC50 (Lichtheimia corymbifera [15]) was greater than 500 µM. The MIC (Mycobacterium avium [16]) was 16 µM (≈ 7.95 µg/mL), the MIC95 (Staphylococcus aureus [17]) was 500 µM (≈ 249 µg/mL) and the MIC50 [18] was greater than 500 µM. The MIC95 (Staphylococcus aureus [19]) was greater than 500 µM, the MIC (Mycobacterium kansasii [20]) was 4 µM (≈ 1.99 µg/mL) and the Activity (Escherichia coli) was “inactive”. For the same molecule, the Activity (Pseudomonas aeruginosa) was “inactive”, the MIC95 (Staphylococcus aureus [21]) was 500 µM (≈ 249 µg/mL) and the MIC80 (Pichia kudriavzevii [22]) was greater than 500 µM. For the same molecule, the MIC (Mycobacterium kansasii [23]) was 2 µM (≈ 0.994 µg/mL), the MIC (Mycobacterium avium [24]) was 16 µM (≈ 7.95 µg/mL) and the Activity (Enterococcus sp.) was “inactive”. The Activity (Klebsiella pneumoniae [25]) was “inactive”, the MIC95 [26] was greater than 500 µM and the MIC (Mycobacterium kansasii [27]) was 4 µM (≈ 1.99 µg/mL). For the same molecule, the MIC80 (Candida albicans [28]) was greater than 500 µM, the MIC (Mycobacterium kansasii [29]) was 2 µM (≈ 0.994 µg/mL) and the MIC (Mycobacterium kansasii [30]) was 4 µM (≈ 1.99 µg/mL).

Reference: ChEMBL document CHEMBL3102784, “Salicylanilide diethyl phosphates: synthesis, antimicrobial activity and cytotoxicity” (Bioorg Med Chem, 2014)
